Measured values taken from ChEMBL document CHEMBL3808360, “Discovery of Potent Non-Nucleoside Inhibitors of Dengue Viral RNA-Dependent RNA Polymerase from a Fragment Hit Using Structure-Based Drug Design” (J Med Chem, 2016).
Values belong to the compound of their own block, whether it stands above or below them. Calls of active or inactive are those of the source. No cut-off for these calls is given here.

How the values were obtained:
[1] = Inhibition of RdRp activity of Dengue virus 4 full length NS5 preincubated for 15 mins followed by RNA and NTP addition measured after 120 mins; parameters: species or system dengue virus type 4
Method in brief: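 Reaction with 100 nM DENV4 full-length NS5 and 100 nM in vitro transcribed DENV4 mini-genome RNA template (575 nt, linked 5'-3' UTRs). NTPs: 20 µM each ATP, GTP and UTP plus 5 µM ATTO-CTP. Compound (two-fold series from 20 or 100 µM) preincubated with enzyme 15 min at room temperature. RNA/NTP mix added; run 120 min. Stopped with alkaline phosphatase stop buffer, 60 min. Fluorescence read at ex 422/em 566 nm. Duplicate wells; IC₅₀ from variable-slope sigmoidal fit.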

[2] = Binding affinity to Dengue virus 4 NS5 RdRp (274 to 900 residues) by ITC method; parameters: species or system dengue virus type 4
Method in brief: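 DENV-4 RdRp (residues 274-900) at 30-50 µM in the cell, in 20 mM HEPES pH 7.0, 300 mM NaCl, 2 mM TCEP, DMSO matched to ligand. Ligand diluted from a 50 mM DMSO stock into the same buffer, typically 2.5 mM in the syringe. Run at 25°C: one 0.4 µl injection, then 15 × 2.6 µl. Heat of dilution into buffer subtracted.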

[3] = Binding affinity to biotinylated Dengue virus 4 NS5 RdRp by surface plasmon resonance analysis; parameters: species or system dengue virus type 4
Method in brief: (§1)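 Blank reference cell. Compound run as a 7-point 2-fold series, typically from 200 µM, with zero-concentration subtraction. Flow 30 µL/min, 45 s contact, 60-600 s dissociation, run from low to high concentration.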

[4] = Apparent permeability across apical to basolateral side in human Caco2 cells at pH 7.4; assay type: ADME, cell-based; conditions: Caco-2, pH 7.4
Method in brief: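 Apical-to-basal Caco-2 permeability measured at pH 7.4.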

[5] = test system: dengue virus type 2; experiment: Antiviral activity against Dengue virus 2 MY97-10340 infected in human A549 cells assessed as reduction in DENV envelope protein level after 48 hrs; assay type: functional, organism-based; conditions: MY97-10340, A549, 48 h
Method in brief: (§2)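 A549 cells (~7×10^3/well) seeded in Ham's F-12K with 2% FBS, 1 mM L-glutamine and 1% penicillin-streptomycin, held overnight at 37°C, 5% CO₂. Infected at 24 h post-seeding (DENV1 MOI 0.5, DENV2 MOI 0.3, DENV3 MOI 1, DENV4 MOI 0.5). Compound added at once as a 10-point, 3-fold series, 0.5% DMSO final. Fixed at 48 h with 4% paraformaldehyde. Stained with Dylight 488-4G2 anti-envelope antibody and DRAQ5 nuclear stain. Envelope protein quantified by high-content imaging; EC₅₀ calculated.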

[6] = Inhibition of RdRp activity of Dengue virus 1 NS5 preincubated for 15 mins followed by RNA and NTP addition measured after 120 mins; parameters: species or system dengue virus type 1
[7] = test system: dengue virus type 4; experiment: Antiviral activity against Dengue virus 4 MY01-22713 infected in human A549 cells assessed as reduction in DENV envelope protein level after 48 hrs; assay type: functional, organism-based; conditions: MY01-22713, A549, 48 h; method in brief: as §2
[8] = test system: dengue virus type 1; experiment: Antiviral activity against Dengue virus 1 MY97-10245 infected in human A549 cells assessed as reduction in DENV envelope protein level after 48 hrs; assay type: functional, organism-based; conditions: MY97-10245, A549, 48 h; method in brief: as §2
[9] = Cytotoxicity against human HepG2 cells; assay type: cell-based
[10] = Inhibition of RdRp activity of Dengue virus 2 NS5 preincubated for 15 mins followed by RNA and NTP addition measured after 120 mins; parameters: species or system dengue virus type 2
[11] = Dissociation constant, pKa of the compound; assay type: physicochemical
[12] = Lipophilicity, log D of the compound at pH 7.4; assay type: physicochemical; conditions: buffer
[13] = test system: dengue virus type 3; experiment: Antiviral activity against Dengue virus 3 MY05-34640 infected in human A549 cells assessed as reduction in DENV envelope protein level after 48 hrs; assay type: functional, organism-based; conditions: MY05-34640, A549, 48 h; method in brief: as §2
[14] = Inhibition of RdRp activity of Dengue virus 3 NS5 preincubated for 15 mins followed by RNA and NTP addition measured after 120 mins; parameters: species or system dengue virus type 3
[15] = Binding affinity to Dengue virus 3 NS5 RdRp by surface plasmon resonance analysis; parameters: species or system dengue virus type 3; method in brief: as §1
[16] = Inhibition of RdRp activity of Dengue virus 3 NS5; parameters: species or system dengue virus type 3
[17] = test system: dengue virus type 3; experiment: Antiviral activity against Dengue virus 3 MY05-34640 infected in human A549 cells assessed as reduction in DENV envelope protein level up to 50 uM after 48 hrs; assay type: functional, organism-based; method in brief: as §2
[18] = test system: dengue virus type 2; experiment: Antiviral activity against Dengue virus 2 MY97-10340 infected in human A549 cells assessed as reduction in DENV envelope protein level up to 50 uM after 48 hrs; assay type: functional, organism-based; method in brief: as §2
[19] = test system: dengue virus type 1; experiment: Antiviral activity against Dengue virus 1 MY97-10245 infected in human A549 cells assessed as reduction in DENV envelope protein level up to 50 uM after 48 hrs; assay type: functional, organism-based; method in brief: as §2
[20] = test system: dengue virus type 4; experiment: Antiviral activity against Dengue virus 4 MY01-22713 infected in human A549 cells assessed as reduction in DENV envelope protein level up to 50 uM after 48 hrs; assay type: functional, organism-based; method in brief: as §2
[21] = Inhibition of RdRp activity of Dengue virus 4 of NS5 preincubated with enzyme followed by RNA and NTP addition; parameters: species or system dengue virus type 4
[22] = Binding affinity to N-terminal AviTag Dengue virus 3 NS5 RdRp (263 to 900 residues) expressed in Escherichia coli BL21 cells by surface plasmon resonance analysis; parameters: species or system dengue virus type 3; method in brief: as §1

SMILES: O=C(O)Cc1cc(CC(=O)O)cc(-c2ccccc2)c1
- IC50 [1]: 177 µM
- Kd [2]: 154 µM

SMILES: O=C(O)Cc1cc(CC(=O)O)cc(-c2ccc(Cl)s2)c1
- Kd [2]: 33 µM

SMILES: COc1cccc(S(=O)(=O)NC(=O)c2cc(-c3ccc(C#CCO)s3)c(OC)cc2OC)c1
- EC50 [5]: 2.3 µM
- IC50 [6]: 0.068 µM
- EC50 [7]: 1.8 µM
- EC50 [8]: 1.8 µM
- CC50 [9]: > 50 µM
- Kd [3]: 0.07 µM
- IC50 [10]: 0.11 µM
- pKa [11]: 4.7
- logD [12]: 1.6
- EC50 [13]: 1.8 µM
- Papp A→B [4]: 3.91 ×10⁻⁶ cm/s
- IC50 [14]: 0.048 µM

SMILES: O=C(O)Cc1cc(CC(=O)O)cc(-c2cccc(Cl)c2)c1
- IC50 [1]: 141 µM

SMILES: N#Cc1ccc(-c2cc(CC(=O)O)cc(CC(=O)O)c2)s1
- IC50 [1]: 199 µM
- Kd [2]: 134 µM

SMILES: O=C(O)Cc1cc(CC(=O)O)cc(-c2ccc(C#CCO)s2)c1
- IC50 [6]: 0.3 µM
- IC50 [10]: 2.2 µM
- Papp A→B [4]: 0.51 ×10⁻⁶ cm/s
- IC50 [14]: 0.5 µM

SMILES: O=C(O)Cc1ccc(O)c(-c2ccccc2)c1
- Kd [15]: 200 µM
- IC50 [16]: 769 µM

SMILES: O=C(O)Cc1cc(CC(=O)O)cc(-c2ccccc2Cl)c1
- IC50 [1]: 192 µM

SMILES: O=C(O)Cc1cc(CC(=O)O)cc(-c2ccc(Cl)cc2)c1
- IC50 [1]: 62 µM

SMILES: Cc1ccc(-c2cc(CC(=O)O)cc(CC(=O)O)c2)s1
- IC50 [1]: 96 µM

SMILES: COc1ccc(CC(=O)O)cc1-c1ccccc1
- IC50 [21]: 734 µM
- Kd [22]: 613 µM

SMILES: O=C(O)Cc1cc(CC(=O)O)cc(-c2ccc(Br)s2)c1
- IC50 [1]: 39 µM
- Kd [2]: 46 µM

SMILES: COc1cc(C)c(-c2ncc[nH]2)cc1-c1ccc(C#CCO)s1
- IC50 [1]: 44 µM
- pKa [11]: 6.6
- logD [12]: 3.6

SMILES: O=C(O)Cc1cc(CC(=O)O)cc(-c2ccco2)c1
- IC50 [1]: 211 µM
- Kd [2]: 552 µM

More lines, main results first:

- IC50 [1]: 29 µM
SMILES: O=C(O)Cc1cc(CC(=O)O)cc(-c2ccc(C#CCCO)s2)c1
- Kd [2]: 34 µM

- IC50 [1]: 15 µM
SMILES: O=C(O)Cc1cc(CC(=O)O)cc(-c2cccs2)c1
- Kd [2]: 28 µM

- IC50 [1]: 7.5 µM
- Papp A→B [4]: 2.73 ×10⁻⁶ cm/s
SMILES: COc1ccc(CC(=O)O)cc1-c1ccc(C#CCO)s1
- Kd [3]: 2.2 µM
- Kd [2]: 14 µM

- EC50 [5]: 34 µM
- IC50 [1]: 0.17 µM
- EC50 [7]: 41 µM
- EC50 [8]: 31 µM
- pKa [11]: 3.8
- logD [12]: 1.7
- EC50 [13]: 18 µM
- Papp A→B [4]: 0.5 ×10⁻⁶ cm/s
SMILES: COc1cc(C)c(C(=O)NS(=O)(=O)c2ccccc2)cc1-c1ccc(C#CCO)s1

- IC50 [1]: 2.5 µM
- pKa [11]: 4.8
- logD [12]: 0.78
SMILES: COc1cc(C)c(S(=O)(=O)NC(C)=O)cc1-c1ccc(C#CCO)s1

- EC50 [5]: > 50 µM
- IC50 [1]: 0.34 µM
- EC50 [7]: > 50 µM
- EC50 [8]: > 50 µM
- pKa [11]: 4
- logD [12]: 0.8
- EC50 [13]: > 50 µM
- Papp A→B [4]: 0.5 ×10⁻⁶ cm/s
SMILES: COc1cc(C)c(C(=O)NS(C)(=O)=O)cc1-c1ccc(C#CCO)s1
- Kd [3]: 0.12 µM
- Activity [17]: inactive
- Activity [18]: inactive
- Activity [19]: inactive
- Activity [20]: inactive
- Kd [2]: 2 µM

- EC50 [5]: 37 µM
- IC50 [1]: 0.25 µM
- EC50 [7]: 14 µM
- EC50 [8]: 15 µM
- pKa [11]: 4.8
- logD [12]: 1.5
- EC50 [13]: 7.3 µM
- Papp A→B [4]: 10.8 ×10⁻⁶ cm/s
SMILES: COc1cc(OC)c(-c2ccc(C#CCO)s2)cc1C(=O)NS(=O)(=O)c1ccccc1
- Kd [3]: 0.09 µM

- IC50 [1]: 2.4 µM
- Papp A→B [4]: 1.39 ×10⁻⁶ cm/s
SMILES: COc1ccc(-c2nnn[nH]2)cc1-c1ccc(C#CCO)s1

- IC50 [1]: 3.2 µM
- pKa [11]: 5.5
- logD [12]: 1.9
SMILES: COc1cc(C)c(-c2noc(=O)[nH]2)cc1-c1ccc(C#CCO)s1

- EC50 [5]: 13 µM
- IC50 [1]: 0.14 µM
- EC50 [7]: 7 µM
- EC50 [8]: 6.8 µM
- pKa [11]: 3.8
- logD [12]: 0.9
- EC50 [13]: 5.5 µM
SMILES: COc1cccc(S(=O)(=O)NC(=O)c2cc(-c3ccc(C#CCO)s3)c(Cl)cc2OC)c1
- Kd [3]: 0.01 µM

- IC50 [1]: 2.3 µM
- pKa [11]: 4.2
- logD [12]: 0.79
SMILES: COc1ccc(C(=O)O)cc1-c1ccc(C#CCO)s1
- Kd [3]: 1.7 µM
- Kd [2]: 3.8 µM

- IC50 [1]: 0.53 µM
- pKa [11]: 4.2
- logD [12]: 1.2
SMILES: COc1cc(C)c(C(=O)O)cc1-c1ccc(C#CCO)s1
- Kd [3]: 0.11 µM
- Activity [17]: inactive
- Activity [18]: inactive
- Activity [19]: inactive
- Activity [20]: inactive
- Kd [2]: 1.6 µM
